Published values from different studies.
Protocols differ between the studies behind these lines.

SMILES	target or system	assay	system	conditions	quantity	value
O=C(CCCCCCC(=O)Nc1ccc(CC[18F])cc1)NO			male nude mouse, stomach	intravenous, 2 h, tumour-bearing	tracer uptake	1 %ID/g
Cn1ccc(COc2cnc(C(N)=O)cc2-c2ccc(O[11CH3])cc2F)n1			male mouse, pancreas	intravenous, 2.5 MBq, 1 h	tracer uptake	5.87 %ID/g
CN(C(=O)n1cnc(-c2ccc[n+]([O-])c2)c1)C1CCCCC1			male cynomolgus monkey, plasma	oral, 0.1 mg/kg	Cmax	37.1 ng/mL
O=C(CN1C(=O)Cc2c([nH]c3ccc(Br)cc23)-c2ccc(Cl)cc21)N1CCNCC1	J774	cell growth or viability, WST-1		24 h	CC50	≤ 10 µM
Nc1ccc(C=Cc2ccc([125I])cc2)cc1			Swiss mouse, brain	intravenous, 5 µCi, 2 min	tracer uptake	2.29 %ID/g
O=c1[nH]c2sc3c(c2c(=O)n1O)CCN(Cc1ccccc1)C3	HFF	cell growth or viability, MTS		10 µM, 7 days	viability	104%
O=C(CN1C(=O)Cc2c([nH]c3ccc(Br)cc23)-c2ccc(Cl)cc21)N1CCOCC1	J774	cell growth or viability, WST-1		24 h	CC50	≤ 10 µM
O=c1[nH]c2sc3c(c2c(=O)n1O)CCNC3	HFF	cell growth or viability, MTS		10 µM, 7 days	viability	107%
CC1COc2ccccc2N1C(=O)C(Cl)Cl (stereo not shown)		metabolic stability	female monkey, liver microsomes	5 µM, pH 7.4	microsomal CLint	1400 µL/min/mg
O=c1[nH]c2c(-c3ccccc3)csc2c(=O)n1O	HFF	cell growth or viability, MTS		10 µM, 7 days	viability	130%
CCN(CC)C(=O)[C@@]1(c2ccccc2)C[C@H]1CN			male cynomolgus monkey, plasma	oral, 30 mg/kg	Cmax	5020 ng/mL
CC(C)(C)OC(=O)CN1C(=O)Cc2c([nH]c3ccc(Br)cc23)-c2ccc(Cl)cc21	J774	cell growth or viability, WST-1		24 h	CC50	≤ 100 µM
O=c1[nH]c2sc(-c3ccc(F)cc3)cc2c(=O)n1O	HFF	cell growth or viability, MTS		10 µM, 7 days	viability	112%
